Assay results reported in ChEMBL document CHEMBL1131052, “Bis-substituted malonic acid hydroxamate derivatives as inhibitors of human neutrophil collagenase (MMP8)” (J Med Chem, 1998).

What follows are molecules tested against Neutrophil collagenase (Homo sapiens, UniProt P22894) (assay: Inhibition of human neutrophil collagenase (Matrix metalloprotease-8)).
How it was run: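 Catalytic domain of MMP8 (Phe79–Gly242) at 8 nM; fluorogenic substrate Dnp-Pro-Leu-Gly-Leu-Trp-Ala-D-Arg-NH2 at 1 × 10^-5 M; 10 mM CaCl2, 100 mM NaCl, 50 mM Tris/HCl pH 7.6, 25 °C. Initial hydrolysis rates were taken from the fluorescence rise at 350 nm over 100 s. IC50 values were fitted from these rates, and Ki values were derived from the kinetic data.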

Neutrophil collagenase, sequence (P22894 whole entry, the tested form may be a part): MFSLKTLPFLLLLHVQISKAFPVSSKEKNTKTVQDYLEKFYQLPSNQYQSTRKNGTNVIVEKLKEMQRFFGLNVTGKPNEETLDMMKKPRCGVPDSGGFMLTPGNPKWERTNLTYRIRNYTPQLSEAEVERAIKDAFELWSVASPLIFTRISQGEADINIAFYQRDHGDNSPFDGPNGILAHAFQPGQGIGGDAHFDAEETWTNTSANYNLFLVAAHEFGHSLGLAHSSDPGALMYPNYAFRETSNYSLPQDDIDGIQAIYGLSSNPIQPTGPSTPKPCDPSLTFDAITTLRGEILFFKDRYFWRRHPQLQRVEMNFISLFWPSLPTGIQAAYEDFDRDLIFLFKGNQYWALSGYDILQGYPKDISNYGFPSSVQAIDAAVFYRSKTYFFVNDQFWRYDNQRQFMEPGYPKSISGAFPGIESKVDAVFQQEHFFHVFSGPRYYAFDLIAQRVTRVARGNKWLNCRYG

Ki [nM]	SMILES
1500	O=C(NO)C1(C(=O)NCc2ccccc2)Cc2ccccc2C1
1100	CC(Cc1ccccc1)(C(=O)NO)C(=O)NCc1ccccc1 (stereo not given)
9600	CC(Cc1ccccc1)(C(=O)NO)C(=O)NCCc1ccccc1 (stereo not given)
45000	CC(Cc1ccccc1)(C(=O)NO)C(=O)Nc1cccc2ccccc12 (stereo not given)
41000	CCOC(=O)C(C)(CC(C)C)C(=O)NO (stereo not given)
380	CC(Cc1ccccc1)(C(=O)NO)C(=O)NCCCCc1ccccc1 (stereo not given)
41000	CC(Cc1ccccc1)(C(=O)NO)C(=O)NCc1ccc(C(=O)O)cc1 (stereo not given)
8100	CC(Cc1ccccc1)(C(=O)NO)C(=O)N1CCc2ccccc2C1 (stereo not given)
300	O=C(NO)C1(C(=O)NCCCc2ccccc2)Cc2ccccc2C1
11000	CCOC(=O)C(C)(Cc1ccccc1)C(=O)NO (stereo not given)
240	CC(Cc1ccccc1)(C(=O)NO)C(=O)NCCCc1ccccc1 (stereo not given)
2300	CC(=O)NC(Cc1ccccc1)(C(=O)NO)C(=O)NCc1ccccc1 (stereo not given)
44000	CC(Cc1ccccc1)(C(=O)NO)C(=O)Nc1ccccc1 (stereo not given)
1900	O=C(NO)C1(C(=O)NCCCc2ccccc2)Cc2ccccc2-c2ccccc2C1
1900	O=C(NO)C(O)(Cc1ccccc1)C(=O)NCc1ccccc1 (stereo not given)
